Experimental data published in publication PMC2904523 (Journal of medicinal chemistry, 2010).

Tests used:
[1] = tested on: RT of HIV-1DH012 (lysate); assay: RT enzymatic inhibition; format: biochemical; conditions: RT from HIV-1DH012 lysate; Figure 3; average of three assays
Summary of the method: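 Reverse transcriptase came from a lysate of HIV-1DH012, a primary viral isolate. Enzyme activity was measured at various test compound concentrations with a commercial colorimetric HIV-1 RT kit, following the manufacturer's protocol. Each value is the average of three independent assays.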

HIV-1 IIIB = assay: HIV growth inhibition assay in H9 lymphocytes; conditions: for selectivity ratio at 6 days: human, SI (selective index) = CC50/EC50, HIV-1 IIIB in H9 cells; for EC50 (concentration that causes 50% inhibition of HIV-1 IIIB replication): HIV-1 IIIB in H9 cells, Panacos, average of three independent assays

Row | Compound | RT inhibition activity [1] | selectivity ratio at 6 days (HIV-1 IIIB) | EC50 (concentration that causes 50% inhibition of HIV-1 IIIB replication) (HIV-1 IIIB)
1 | Cc1cc(C#N)cc(C)c1Oc1cc(Nc2ccc(C#N)cc2)c(N)cc1[N+](=O)[O-] [Compound 37, 5-(4″-Cyano-2″,6″-dimethylphenoxy)-N^1-(4′-cyanophenyl)-4-nitrobenzene-1,2-diamine] | potently inhibited RT activity |  | 
2 | Cc1cc(Br)cc(C)c1Oc1cc(Nc2ccc(C#N)cc2)c(N)cc1[N+](=O)[O-] [Compound 36, 5-(4″-Bromo-2″,6″-dimethylphenoxy)-N^1-(4′-cyanophenyl)-4-nitrobenzene-1,2-diamine] |  | > 2800 | 
3 | Cc1cc(C#N)cc(C)c1Oc1ccc([N+](=O)[O-])c(Nc2ccc(C#N)cc2)c1 [Compound 26, 5-(4″-Cyano-2″,6″-dimethylphenoxy)-N-(4′-cyanophenyl)-2-nitroaniline] |  |  | sub-micromolar level
4 | Cc1cc(C#N)cc(C)c1Oc1cc(Nc2ccc(C#N)cc2)c(N)cc1N [Compound 34, 5-(4″-Cyano-2″,6″-dimethylphenoxy)-N^1-(4′-cyanophenyl)benzene-1,2,4-triamine] | potently inhibited RT activity |  | 
5 | Cc1cc(Br)cc(C)c1Oc1cc(Nc2ccc(C#N)cc2)c([N+](=O)[O-])cc1[N+](=O)[O-] [Compound 19, 5-(4″-Bromo-2″,6″-dimethylphenoxy)-N-(4′-cyanophenyl)-2,4-dinitrsoaniline] |  |  | sub-micromolar level
6 | Cc1cc(Br)cc(C)c1Oc1cc(Nc2ccc(C#N)cc2)c(N)cc1N [Compound 32, 5-(4″-Bromo-2″,6″-dimethylphenoxy)-N^1-(4′-cyanophenyl)benzene-1,2,4-triamine] |  |  | sub-micromolar level
7 | Cc1cccc(C)c1Oc1cc(Nc2ccc(C#N)cc2)c([N+](=O)[O-])cc1[N+](=O)[O-] [Compound 20, N-(4′-Cyanophenyl)-5-(2″,6″-dimethylphenoxy)-2,4-dinitroaniline] |  | 113 to 313 | sub-micromolar level
8 | Cc1cc(Br)cc(C)c1Oc1ccc([N+](=O)[O-])c(Nc2ccc(C#N)cc2)c1 [Compound 24, 5-(4″-Bromo-2″,6″-dimethylphenoxy)-N-(4′-cyanophenyl)-2-nitroaniline] |  | 113 to 313 | sub-micromolar level
9 | Cc1cc(C#N)cc(C)c1Oc1nc(Nc2ccc(C#N)cc2)nc(N)c1Br [Compound 4, etravirine, reference compound] | potently inhibited RT activity |  | 
10 | Cc1cc(C)c(Oc2cc(Nc3ccc(C#N)cc3)c([N+](=O)[O-])cc2[N+](=O)[O-])c(C)c1 [Compound 22, N-(4′-Cyanophenyl)-2,4-dinitro-5-(2″,4″,6″-trimethylphenoxy)aniline] |  | 113 to 313 | sub-micromolar level
